Source: article PMC2864799 (Assay and drug development technologies, 2010)

How the values were obtained:
Format in all cases: biochemical
[1] = tested on: GSTs (hGST A1-1, mGST A4-4, hGST M1-1, hGST P1-1, S. japonicum GST); assay: 1,536-well luminescence GST inhibition assay, all GSTs tested
Summary of the method: (§1)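 GST at 5 nM (hGST P1-1 125 nM) with GSH in 50 mM HEPES pH 7.5, 0.01% Tween-20. Pin-added test compound (1:2 16-point or 1:3 8-point series), 10 or 15 min RT. Substrate: PBI 1155 20 μM (S. japonicum), PBI 3773 10 μM (A1-1, M1-1, A4-4), PBI 1158 100 μM (P1-1). Reaction 40 min (P1-1 60 min) RT, then luciferase detection reagent and luminescence read. Percent inhibition from median catalyzed and no-enzyme controls; duplicate wells; curve-fitted IC50.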

hGST M1-1 = target: T1, hGST M1-1 (Homo sapiens, UniProt P09488); assay: 1,536-well luminescence GST inhibition assay, hGST M1-1; details: for IC50: 5 nM hGST M1-1, 10 μM PBI 3773, 40 min
T1 sequence (P09488 2-218 limits assumed): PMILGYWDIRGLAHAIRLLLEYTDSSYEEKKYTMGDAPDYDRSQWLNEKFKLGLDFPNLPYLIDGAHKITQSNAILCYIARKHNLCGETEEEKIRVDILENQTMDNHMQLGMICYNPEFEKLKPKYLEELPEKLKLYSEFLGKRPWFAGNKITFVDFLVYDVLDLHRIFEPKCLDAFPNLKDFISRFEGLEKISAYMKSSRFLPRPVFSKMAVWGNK
Summary of the method: as §1

hGST P1-1 = hGST P1-1 (Homo sapiens, UniProt P09211); assay: 1,536-well luminescence GST inhibition assay, hGST P1-1
Summary of the method: as §1

S. japonicum GST = S. japonicum GST (Schistosoma japonicum, UniProt P08515); assay: 1,536-well luminescence GST inhibition assay, S. japonicum GST
Summary of the method: as §1

hGST P1-1, sequence (P09211 2-210 limits assumed): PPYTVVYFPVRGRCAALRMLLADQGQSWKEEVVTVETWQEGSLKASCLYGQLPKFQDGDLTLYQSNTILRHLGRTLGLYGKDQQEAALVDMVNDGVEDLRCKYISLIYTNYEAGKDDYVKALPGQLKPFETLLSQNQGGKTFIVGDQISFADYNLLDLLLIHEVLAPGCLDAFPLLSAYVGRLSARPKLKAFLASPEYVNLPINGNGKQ
S. japonicum GST, sequence (P08515 whole entry): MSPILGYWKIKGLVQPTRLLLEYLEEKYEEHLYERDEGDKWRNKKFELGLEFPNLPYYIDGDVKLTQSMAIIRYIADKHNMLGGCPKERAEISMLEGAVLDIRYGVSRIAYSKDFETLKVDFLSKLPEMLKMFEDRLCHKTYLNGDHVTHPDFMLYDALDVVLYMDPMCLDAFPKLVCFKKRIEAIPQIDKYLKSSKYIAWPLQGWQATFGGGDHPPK

O=[N+]([O-])c1ccc(SCCCCCCCCO)c2nonc12 [NBD-8-OH]
inhibitory activity (in words) ([1]; against the GSTs tested): single-digit micromolar or better

NC(CCC(=O)NC(CSc1ccc([N+](=O)[O-])c2nonc12)C(=O)NCC(=O)O)C(=O)O (stereo not shown) [NBD-GS]
IC50 (hGST M1-1): 24.4 µM

Nc1c(S(=O)(=O)O)cc(Nc2ccc(Nc3nc(Cl)nc(Nc4cccc(S(=O)(=O)O)c4)n3)c(S(=O)(=O)O)c2)c2c1C(=O)c1ccccc1C2=O [Reactive Blue 2]
onset of luminescence decrease relative to IC50 (hGST M1-1; hGST M1-1): 8 fold
onset of luminescence quenching relative to IC50 (hGST P1-1; hGST P1-1): approximately 60 fold
IC50 (S. japonicum GST): 63 nM
onset of luminescence quenching relative to IC50 (S. japonicum GST; S. japonicum GST): several hundred times greater

NC(CCC(=O)NC(CSc1ccc(C(=O)OCCOCCOCCOCCOC(=O)c2ccc(SCC(NC(=O)CCC(N)C(=O)O)C(=O)NCC(=O)O)c([N+](=O)[O-])c2)cc1[N+](=O)[O-])C(=O)NCC(=O)O)C(=O)O (stereo not shown) [Bis-(NB-GS)]
IC50 (hGST M1-1): 0.191 µM
fold difference in IC50 (NBD-GS vs Bis-(NB-GS)) (hGST M1-1; hGST M1-1): ~ 130 fold

O=[N+]([O-])c1ccc(Cl)c([N+](=O)[O-])c1 [CDNB, 1-chloro-2,4-dinitrobenzene]
inhibition (in words) ([1]; top concentrations tested near 100 μM): partial inhibition only at the top concentrations tested

O=C1OC(c2ccc(O)c(S(=O)(=O)O)c2)(c2ccc(O)c(S(=O)(=O)O)c2)c2c(Br)c(Br)c(Br)c(Br)c21 [bromosulfalein]
inhibition (in words) (hGST P1-1; 125 nM hGST P1-1, 100 μM PBI 1158, 60 min): lack of inhibition
